Results collected from several papers.
Protocols differ between the studies behind these lines.
Cell line: A549
Observed: cell growth or viability

O=C(NC(=S)NC1CCCCC1)c1ccc2ccccc2c1 — IC50 (48 h): 5.72 µM
C[C@H]1Oc2cc(cnc2N)-c2c(nn(C)c2C#N)CN(C)C(=O)c2ccc(F)cc21 — IC50: > 8.4 µM
CC1=C(O)C(=O)C=C2C1=CC=C1[C@@]2(C)CC[C@@]2(C)[C@@H]3C[C@](C)(C(=O)OCCCOc4ccccc4)CC[C@]3(C)CC[C@]12C — IC50 (MTT; 48 h): 5.39 µM
CC(=O)O[C@H]1C(=O)[C@@]2(C)[C@H]([C@H](OC(=O)c3ccccc3)[C@]3(O)C[C@H](OC(=O)[C@H](O)[C@@H](NC(=O)c4ccccc4)c4ccccc4)C(C)=C1C3(C)C)[C@]1(OC(C)=O)CO[C@@H]1C[C@@H]2O — IC50 (SRB): 0.03 µM
COc1cc2ncnc(Nc3ccc(F)c(Cl)c3)c2cc1NC(=O)N/N=C/c1cccn1CCN1CCCC1 — IC50 (MTT; 72 h): 0.35 µM
O=C(NC(=S)NCCCNC(=S)NC(=O)c1ccc2ccccc2c1)c1ccc2ccccc2c1 — IC50 (48 h): 2.41 µM
COc1cc2ncnc(Nc3ccc(F)c(Cl)c3)c2cc1NC(=O)N/N=C/CN1CCOCC1 — IC50 (MTT; 72 h): 6.69 µM
CCN(CC)CCNC(=O)c1c(C)[nH]c(/C=C2\C(=O)Nc3ccc(F)cc32)c1C — IC50 (72 h): 4.56 µM
Cc1c(OCC(F)(F)F)ccnc1COc1ccc(NC(=O)Nc2ccc(Cl)cc2)cc1 — IC50 (MTT; 72 h): 2.39 µM
CCC(=O)Nc1cc(Nc2nc(N3CCc4sccc4C3)c3cccnc3n2)c(OC)cc1N1CCN(C(C)=O)CC1 — IC50 (MTT): 7.01 µM
CCCCNC(=O)NNC(=O)c1ccc(Nc2nccc(-c3ccccn3)n2)cc1 — IC50 (MTT; 24 h): > 40 µM
C=CC(=O)Nc1cccc(Oc2nc(Nc3ccc(N4CCN(C)CC4)cc3)nc3ccsc23)c1 — IC50 (MTT): 4.22 µM
C=CC(=O)Nc1cccc(Nc2nc(Nc3ccc(OCCOC)cc3)ncc2F)c1 — IC50: 4.96 µM
COc1ccnc(COc2ccc(NC(=O)Nc3ccc(F)cc3)cc2)c1OC — IC50 (MTT; 72 h): 23.3 µM
COc1c(C)c(OC)c2c(c1C)OC(c1ccccc1)CC2=O (stereo not shown) — IC50 (SRB; 72 h): > 50 µM
CS(=O)(=O)c1ccc(-n2cc(C=N/N=c3\[nH]c(-c4ccc(Br)cc4)cs3)c(-c3ccc([N+](=O)[O-])cc3)n2)cc1 — IC50 (MTT; 48 h): 28.4 µM
CN(C)CCn1cccc1/C=N/NC(=O)Nc1cc2c(Nc3ccc(F)c(Cl)c3)ncnc2cc1O[C@H]1CCOC1 — IC50 (MTT; 72 h): 1.84 µM
COc1ccccc1/C=C/CNCC(O)COc1ccc2ncccc2c1 (stereo not shown) — IC50 (CCK-8; 72 h): 44.3 µM
O=C(O)c1ccc(-n2nc(-c3ccccc3O)nc2-c2ccccc2O)cc1 — IC50 (MTT; 72 h): 12.1 µM
COc1ccccc1/C=C/CNCC(O)COc1cccc2ncccc12 (stereo not shown) — IC50 (CCK-8; 72 h): 28.1 µM
COc1ccc(C(=O)O[C@@H]2CN3Cc4c(cc5c(c4OC)OCO5)[C@@]24C=C[C@H](OC)C[C@@H]34)cc1OC — IC50 (WST-1): 2.6 µM
O=C(Nc1nnc(-c2cc3ccccc3[nH]2)s1)c1cc2c([nH]c3ccccc32)c(-c2ccc(Cl)cc2)n1 — IC50 (MTT; 72 h): 3.33 µM
